In ChEMBL document CHEMBL4368930, “Synthesis and anti-HSV activity of tricyclic penciclovir and hydroxybutylguanine derivatives” (Bioorg Med Chem, 2019):

Assays:
[1] = Cytostatic activity against human DND41 cells; type: ADME, cell-based
[2] = Cytotoxicity against HEL cells assessed as effect on cell morphology at 0.32 to 200 uM by microscopic analysis; type: cell-based; settings: human
[3] = system: Human alphaherpesvirus 2; experiment: Antiviral activity against herpes simplex virus 2 G infected in HEL cells assessed as reduction in virus-induced cytopathogenicity by microscopic analysis; type: functional, organism-based; settings: Human alphaherpesvirus 2, G
How it was run: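 Confluent cell monolayers were inoculated with 100 CCID50 of virus or 20 PFU. After a 1–2 h adsorption, residual virus was removed and cultures were incubated with the test compounds at 200, 40, 8, 1.6 and 0.32 μM. Cytopathicity was scored once it was complete in untreated infected controls.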

[4] = system: CAPAN-1; experiment: Cytostatic activity against human Capan1 cells; type: ADME, cell-based
[5] = Cytostatic activity against human HAP1 cells; type: ADME, cell-based
[6] = system: Z-138; experiment: Cytostatic activity against human Z138 cells; type: ADME, cell-based
[7] = system: Human alphaherpesvirus 1; experiment: Antiviral activity against thymidine kinase deficient and aciclovir resistant herpes simplex virus 1 KOS infected in HEL cells assessed as reduction in virus-induced cytopathogenicity by microscopic analysis; type: functional, organism-based; settings: Human alphaherpesvirus 1, strain KOS
[8] = system: HL-60; experiment: Cytostatic activity against human HL60 cells; type: ADME, cell-based
[9] = system: K562; experiment: Cytostatic activity against human K562 cells; type: ADME, cell-based
[10] = system: TERT-RPE1; experiment: Cytostatic activity against human hTERT-RPE1 cells; type: ADME, cell-based; settings: RPE-1
How it was run: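 Cell proliferation was measured against the number of cells in untreated controls.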

[11] = system: NCI-H460; experiment: Cytostatic activity against human NCI-H460 cells; type: ADME, cell-based
[12] = system: Human alphaherpesvirus 1; experiment: Antiviral activity against herpes simplex virus 1 KOS infected in HEL cells assessed as reduction in virus-induced cytopathogenicity by microscopic analysis; type: functional, organism-based; settings: Human alphaherpesvirus 1, strain KOS
[13] = system: Human alphaherpesvirus 3; experiment: Antiviral activity against Varicella-zoster virus Oka harboring thymidine kinase infected in HEL cells assessed as reduction in virus plaque formation; type: functional, organism-based; settings: Human alphaherpesvirus 3, Oka
[14] = system: Human betaherpesvirus 5; experiment: Antiviral activity against Human cytomegalovirus Davis assessed as reduction in virus-induced cytopathogenicity by microscopic analysis; type: functional, organism-based; settings: Human betaherpesvirus 5, Davis
[15] = system: Human betaherpesvirus 5; experiment: Antiviral activity against Human cytomegalovirus AD169 assessed as reduction in virus-induced cytopathogenicity by microscopic analysis; type: functional, organism-based; settings: Human betaherpesvirus 5, strain AD169
[16] = system: Human alphaherpesvirus 3; experiment: Antiviral activity against thymidine kinase deficient Varicella-zoster virus 07-1 infected in HEL cells assessed as reduction in virus plaque formation; type: functional, organism-based; settings: Human alphaherpesvirus 3, 07-1, HEL

Compound | IC50 [1] [µM] | MCC at up to 200 µM [2] [µM] | EC50 [3] [µM] | IC50 [4] [µM] | IC50 [5] [µM] | IC50 [6] [µM] | EC50 [7] [µM] | IC50 [8] [µM] | IC50 [9] [µM] | IC50 [10] [µM] | IC50 [11] [µM] | EC50 [12] [µM] | EC50 [13] [µM] | EC50 [14] [µM] | EC50 [15] [µM] | EC50 [16] [µM]
COc1ccc(-c2cn3c(=O)c4ncn(CCCCO)c4nc3[nH]2)cc1 | > 100 | > 100 | > 100 | 98.9 | > 100 | > 100 | > 100 | > 100 | > 100 | > 100 | > 100 | > 100 |  |  |  | 
O=c1c2ncn(CCC(CO)CO)c2nc2[nH]c(-c3ccc(Cl)cc3)cn12 | > 100 | > 100 | > 100 | 84.8 | > 100 | > 100 | > 100 | > 100 | > 100 | > 100 | > 100 | > 100 | > 100 | > 100 | > 100 | > 100
COc1ccc(-c2cn3c(=O)c4ncn(CCC(CO)CO)c4nc3[nH]2)cc1 | > 100 | > 100 | 0.8 | > 100 | > 100 | > 100 | 0.8 | > 100 | > 100 | > 100 | > 100 | 1.5 | 66.9 | > 100 | > 100 | 100
Cc1ccc(-c2cn3c(=O)c4ncn(CCC(CO)CO)c4nc3[nH]2)cc1 | > 100 | > 100 | > 100 | > 100 | > 100 | > 100 | > 100 | > 100 | > 100 | > 100 | > 100 | > 100 | 63.1 | > 100 | > 100 | > 100
CN[C@@H]1C[C@H]2O[C@@](C)([C@@H]1OC)n1c3ccccc3c3c4c(c5c6ccccc6n2c5c31)C(=O)NC4 [STAUROSPORINE] |  |  |  |  |  |  |  |  |  | 0.25 |  |  |  |  |  | 
Nc1ccn(C[C@@H](CO)OCP(=O)(O)O)c(=O)n1 [CIDOFOVIR] |  | > 250 |  |  |  |  | 5 |  |  |  |  |  |  |  | 0.72 | 
CCOc1ccc(-c2cn3c(=O)c4ncn(CCC(CO)CO)c4nc3[nH]2)cc1 | > 100 | > 100 | > 20 | > 100 | > 100 | > 100 | > 100 | > 100 | > 100 | > 100 | 95.4 | 76.5 | > 100 | > 100 | > 100 | > 100
O=c1[nH]c(=O)n([C@H]2C[C@H](O)[C@@H](CO)O2)cc1/C=C/Br [BRIVUDINE] |  | > 250 | > 250 |  |  |  | 14 |  |  |  |  |  | 0.037 |  |  | 7.9
O=c1c2ncn(CCCCO)c2nc2[nH]c(-c3cccs3)cn12 | > 100 | > 100 | > 100 | > 100 | > 100 | > 100 | > 100 | > 100 | > 100 | > 100 | > 100 | > 100 |  |  |  | 
O=c1c2ncn(CCC(CO)CO)c2nc2[nH]c(-c3ccc(Oc4ccccc4)cc3)cn12 | 90.4 | > 100 | > 100 | 46.4 | 44 | > 100 | > 100 | 63.3 | > 100 | 16.9 | 47.2 | > 100 | 62.8 | > 100 | > 100 | > 100
O=c1c2ncn(CCCCO)c2nc2[nH]c(-c3ccc4c(c3)OCO4)cn12 | > 100 | > 100 | > 100 | 92.8 | > 100 | > 100 | > 100 | > 100 | > 100 | > 100 | > 100 | > 100 |  |  |  | 
O=c1c2ncn(CCC(CO)CO)c2nc2[nH]c(-c3ccccc3)cn12 | > 100 | > 100 | > 100 | 58.3 | > 100 | > 100 | > 100 | > 100 | > 100 | 78.6 | > 100 | > 100 | > 100 | > 100 | > 100 | > 100
